From PubChem
An excerpt weighted towards active compounds, which were near 5.1% of everything screened.
STAT3 blocker = IL-6 driven STAT3 reporter inhibitors, primary screen, U3A cells, luciferase, luminescence, MLSCN library; IL-6 STAT3-luciferase reporter; host cell line lacks STAT1; inhibition, % at 5.5 µM; actives 0.89% (n = 190,000); AID 862, 2007;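 active means inhibition above the mean inhibition across all screened compounds plus 3 SD, cut at about 44% in these data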;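 further: 0% = DMSO only wells and 100% = 100 µM nifuroxazide control wells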
STAT1 inh = STAT1 signaling inhibitors, primary screen, cell-based, HTS, luciferase reporter | NIH 3T3 STAT1-luciferase reporter, IFN-gamma, luminescence | AID 920, 2007 | inhibition, % at 5.5 µM | actives 0.35% (n = 200,000);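 active means inhibition above a set limit, the mean inhibition across all tested compounds plus 3 SD, cut at about 34% in these data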;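 further: 0% = IFN-gamma with DMSO and 100% = IFN-gamma with 300 µM nifuroxazide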
STAT1 act-1 = STAT1 signaling activators, primary screen, cell-based, HTS, luciferase reporter; NIH 3T3 STAT1-luciferase reporter, IFN-gamma, luminescence; 100% = IFN-gamma alone, no compound; activation (% of control), % at 5.5 µM; actives 2.6% (n = 200,000); AID 932, 2007;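 active means activation above the screen-wide mean activation plus 3 SD, cut at about 130% in these data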;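 further: raw ratio to IFN-gamma control signal so 100% means no change and 0% no light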
NF-kB neuron act = activators of NF-kB expression in neurons, primary screen, cell-based, HTS. actives 1.6% (n = 190,000). fold change at 12.5 µM. human neuronal cells, NF-kB reporter expression; hits give high values; in the data active means fold change above about 3.3
APP 5'UTR act = activators of APP 5'UTR luciferase reporter, primary screen, SH-SY5Y cells. SH-SY5Y APP 5'UTR luciferase reporter, luminescence; zero percent = DMSO vehicle wells. activation, % at 2 µM. actives 1% (n = 190,000);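 active means activation above a set limit, based on mean plus 3 SD of controls, cut at about 140% in these data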
STAT3 act-1 = IL-6 driven STAT3 reporter potentiators, primary screen, U3A cells, luciferase, luminescence, MLSCN library. activation (% of control), % at 5.6 µM. AID 871, 2007. IL-6 STAT3-luciferase reporter; 100% = signal with IL-6 EC80 alone. actives 0.91% (n = 190,000);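 active means activation above the screen-wide mean of compound activation plus 3 SD, cut at about 130% in these data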;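 further: 0% = background luminescence of wells with medium and substrate only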
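Assay system – human STAT1-deficient U3A cells with stable STAT3-luciferase reporter · Also added – IL-6 (33 ng/mL) · Schedule – compound 1 h, then IL-6 6 h at 37 °C · Technique – reporter luminescence signal · Evaluation – % activation versus median of IL-6-stimulated wells · Benchmarks – IL-6-only wells as 100% reference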
STAT3 act-2 = STAT3 reporter potentiators, retest of hits, confirmation, U3A cells, luciferase, luminescence; shares compounds with STAT3 act-1; IL-6 potentiation; U3A cells lack STAT1; 100 means same as IL-6 alone; potentiation (% of control), % at 5.7 µM; actives 64% (n = 1,200); AID 1267, 2008;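 active means percent activation of the STAT3 luciferase reporter above a set limit taken from the earlier primary screen, cut at about 130% in these data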;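 further: 0% = background signal of medium plus substrate and 100% = median of IL-6 with DMSO wells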
NFkB act 2 = NF-kB reporter activators in human cells, counter-screen for STAT3 activator project. activation (% of control), % at 5.7 µM. AID 1309, 2008. NF-kappaB reporter activation. shares compounds with STAT3 act-1. actives 11% (n = 1,200); in the data active means activation above about 120%;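 further: reporter induced by TNF-alpha stimulation; 100% = median of stimulated DMSO wells and 0% = no signal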
STAT1 act-2 = STAT1 reporter activators, IFN-gamma induced, counter-screen for STAT3 activator project, cell-based, NIH 3T3, luciferase luminescence. shares compounds with STAT3 act-1. NIH 3T3 STAT1-luciferase reporter. activation (% of control), % at 5.7 µM. actives 13% (n = 1,200). AID 1318, 2008;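 active means activation above the solvent-only control well mean plus 3 SD, set per screening run, cut at about 120% in these data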;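 further: 100% = IFN-gamma with DMSO median signal so 100% means no change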
* = called active by the depositor; nt = no result given.

SMILES | STAT3 blocker | STAT1 inh | STAT1 act-1 | NF-kB neuron act | APP 5'UTR act | STAT3 act-1 | STAT3 act-2 | NFkB act 2 | STAT1 act-2
Cn1c(-c2c(N)n(CCCc3ccccc3)c3nc4ccccc4nc23)nc2ccccc21 | -54.4 | 6.6 | 94.0 | 0.88 | 9.1 | 151.7* | 136.2* | 96.6 | 96.0
COC(=O)c1ccc(OC)cc1OCC(=O)N1CCN(c2ccc(F)cc2)CC1 | 7.3 | 8.1 | 92.6 | 0.86 | 5.8 | 98.7 | nt | nt | nt
O=C1CC(/C=C/c2ccccn2)=Nc2ccccc2N1 | 15.7 | -10.9 | 109.0 | 0.96 | 50.7 | 88.2 | nt | nt | nt
CC1(C)CC(=O)C(c2c[nH]c3ccccc23)C(=O)C1 | -54.9 | 5.2 | 93.7 | 0.87 | 11.5 | 152.2* | 163.4* | 109.4 | 102.9
CN(C)c1ccc(C(=O)c2ccccc2)cc1 | 0.9 | -21.3 | 119.6 | 1.75 | 64.7 | 100.5 | nt | nt | nt
CSc1nnc2c(n1)c(C)nn2-c1ccc(C)cc1 | -55.8 | 1.8 | 96.2 | 1.87 | 1.3 | 148.9* | 160.9* | 115.7 | 127.8*
Cc1c(NC(=O)COC(=O)c2cc3c4ccccc4n(C)c3s2)c(=O)n(-c2ccccc2)n1C | -68.3 | 3.5 | 96.8 | 0.77 | 16.4 | 157.8* | 135.9* | 101.6 | 95.6
CSc1nc2ccc(NC(=O)c3ccc(=O)n(C)n3)cc2s1 | 6.3 | -31.8 | 127.4 | 1.33 | 31.6 | 98.5 | nt | nt | nt
CC(=O)Nc1cccc2c1C(=O)N(c1ccc(C)cc1)C2=O | -67.3 | -5.3 | 108.1 | 1.56 | -8.4 | 160.1* | 162.7* | 114.2 | 121.4*
COc1ccc(NC(=O)Nc2ccc(C(=O)N3CCOCC3)cc2)c(OC)c1 | -1.5 | -9.9 | 107.2 | 1.03 | 0.1 | 105.8 | nt | nt | nt
CCNC(=S)NNC(=O)c1cc(C2CC2)nc2ccccc12 | 3.8 | -1.4 | 101.3 | 0.91 | -1.9 | 103.0 | nt | nt | nt
COc1cc(/C=C(\C#N)c2nc3ccccc3[nH]2)ccc1OC(=O)c1ccco1 | 4.9 | -16.7 | 114.7 | 1.07 | 66.0 | 96.1 | nt | nt | nt
CCOC(=O)Cc1cc(=O)[nH]c(/N=C(\N)Nc2ccc(C)cc2C)n1 | -37.1 | 11.2 | 89.7 | 1.03 | 9.8 | 136.0* | 114.4 | 98.0 | 89.0
CC(C)c1ccc(C2C3=C(COC3=O)Nc3cc4c(cc32)OCO4)cc1 (stereo not given) | -41.2 | -18.9 | 116.3 | 1.14 | -95.0 | 151.4* | 107.9 | 137.8* | 116.5
CC1=NOC(=O)/C1=C\c1ccc(-c2ccc(Br)cc2)o1 | -27.1 | -25.4 | 121.4 | 0.85 | -4.3 | 136.4* | 117.9 | 115.4 | 112.3
Cc1ccc2nc3c(nc2c1)-c1ccccc1C3=O | -89.9 | -15.2 | 109.1 | 1.99 | 1.3 | 174.4* | 159.0* | 116.2 | 129.4*
Cc1csc(NC(=O)C2CCCO2)n1 (stereo not given) | 0.2 | 1.2 | 98.9 | 0.92 | -0.1 | 104.0 | nt | nt | nt
CC(=O)c1ccc(NC(=O)c2cn(-c3ccccc3)nc2-c2ccncc2)cc1 | 16.1 | 19.0 | 82.9 | 1 | nt | 91.4 | nt | nt | nt
COc1cccc(C2=Nn3c(nnc3-c3ccccc3O)SC2)c1 | 12.7 | 9.6 | 91.1 | 1.09 | 3.2 | 92.0 | nt | nt | nt
CCO[C@@H]1OC(C(=O)N2CCN(Cc3ccccc3)CC2)=C[C@H](c2csc3ccccc23)[C@H]1CCCO | nt | -10.4 | 111.2 | 0.61 | 20.3 | nt | nt | nt | nt
O=C(NC1CCCCC1)C(c1ccc2ncccc2c1)N(Cc1ccc(F)cc1)C(=O)c1cccs1 (stereo not given) | -2.3 | 23.1 | 86.3 | 0.77 | -1.0 | 111.1 | nt | nt | nt
CCOC(=O)c1cnc(-c2ccccc2)nc1N(C)C | -86.8 | -17.9 | 116.5 | 1.86 | 92.2 | 173.0* | 154.6* | 116.3 | 136.4*
COC(=O)c1ccc(Cn2cnc3c(cnn3-c3ccc(F)cc3)c2=O)o1 | 3.5 | 0.6 | 99.4 | 0.99 | -0.7 | 101.9 | nt | nt | nt
CCNc1nc(NC(C)(C)C)nc(SC(C(C)=O)C(C)=O)n1 | -44.0 | -2.8 | 103.9 | 0.77 | 2.9 | 140.5* | 118.5 | 117.1 | 109.9
Clc1cccc(Cl)c1Cn1cnc2c(N3CCCCCC3)ncnc21 | -41.4 | -3.7 | 103.4 | 0.91 | 16.4 | 138.1* | 138.8* | 104.7 | 103.4
SMILES | STAT3 blocker | STAT1 inh | STAT1 act-1 | NF-kB neuron act | APP 5'UTR act | STAT3 act-1 | STAT3 act-2 | NFkB act 2 | STAT1 act-2
CC1CCN(CCCNC(=O)c2ccc(Cn3c(=S)[nH]c4ccc(Br)cc4c3=O)cc2)CC1 | -11.6 | -1.9 | 101.3 | 0.66 | -0.2 | 111.5 | nt | nt | nt
CC(C)NS(=O)(=O)c1ccc(OCC(=O)N2CCCC2)cc1 | 8.7 | -6.1 | 109.6 | 0.97 | 13.4 | 95.2 | nt | nt | nt
O=C(c1ccc2ccccc2n1)N1CCN(c2ccccc2O)CC1 | -60.7 | -0.1 | 100.1 | 1.13 | 43.3 | 157.3* | 157.6* | 103.2 | 101.7
COCCNC(=O)/C(C#N)=C/c1ccc(C)o1 | 5.3 | -10.0 | 107.3 | 1.19 | -13.5 | 98.4 | nt | nt | nt
Cc1cccc(C(=O)NCc2nnc3c4ccccc4c(-c4ccccc4)nn23)c1 | -1.0 | 2.9 | 97.4 | 0.74 | 1.8 | 103.6 | nt | nt | nt
Cc1sc2nc(N)sc2c1C | -61.7 | 4.0 | 96.4 | 1.22 | 9.6 | 162.2* | 146.8* | 104.8 | 90.7
COC(=O)c1cccc(C(=O)Nc2ccc(C)cc2Br)n1 | -42.4 | 7.7 | 93.0 | 1.36 | 15.6 | 140.8* | 129.8 | 109.3 | 102.7
Cc1cc2c(cc1C)CSC(c1ccc3ccccc3c1O)SC2 | -60.7 | -2.0 | 101.4 | 1.17 | 10.0 | 152.1* | 128.2 | 96.1 | 96.8
Cc1cccc(NC(=S)NC(=O)c2cccs2)n1 | -36.2 | -22.1 | 119.9 | 2.04 | 81.6 | 140.6* | 137.9* | 117.2 | 119.2
N#CC1=C2N=C(N)c3ccccc3N2C2=C(C(=O)CCC2)C1c1ccc(Cl)cc1 (stereo not given) | -96.5 | 8.2 | 92.5 | 0.45 | -7.9 | 182.9* | 148.8* | 96.9 | 97.0
CN(C)S(=O)(=O)c1cc(NC(=O)CN2CCOCC2)ccc1Cl | -1.6 | 3.7 | 98.1 | 1.2 | 2.4 | 105.7 | nt | nt | nt
CCc1ccc(NC(=O)c2cnc3scc(C)n3c2=O)cc1 | -67.6 | -32.0 | 126.5 | 2.06 | 60.7 | 154.0* | 164.6* | 114.9 | 137.8*
